Data set [1] in a line: Permeability across human Caco2 cells. The data set is classed as ADME, cell-based. The following applies: Caco-2, read-out: permeability. The method, boiled down:
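Permeability was measured with the compound alone and in the presence of the P-gp inhibitor elacridar, and expressed in 10^-7 cm/s.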
On the technique in general: Caco-2 monolayers are a common model of the intestinal barrier.

Data set [2] relates to Mus musculus. Nature of the data set: Ex vivo inhibition of 11beta-HSD1 in C57Bl/6J mouse subcutaneous fat at 30 mg/kg, po after 16 hrs. The data set is classed as functional. The method, boiled down: (§1)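 Mice given a single oral dose as a suspension in Tween 80/0.6% methylcellulose (0.5/99.5, v/v) at 10 mL/kg. At 2 h or 16 h post-dose, animals were killed by cervical dislocation and 50 mg liver and 200 mg subcutaneous fat were taken for 11β-HSD1 activity. Reactions were stopped with HCl 1 N/methanol (1/1). 3H-cortisone and 3H-cortisol were quantified by HPLC with flow scintillation detection.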

The test system of data set [3] is Mus musculus. Nature of the data set: Ex vivo inhibition of 11beta-HSD1 in C57Bl/6J mouse liver at 30 mg/kg, po after 16 hrs. The data set is classed as functional. The method, boiled down:
as §1

In data set [4] the target is Cytochrome P450 3A4 (Homo sapiens, UniProt P08684). Description: Inhibition of CYP3A4 (unknown origin). The format is ADME.
For data set [5], the system named is Liver microsomes. Description: Metabolic stability in rat liver microsomes. The format is ADME, Microsome. Background: Liver microsomes are vesicles of endoplasmic reticulum, rich in cytochrome P450 enzymes.
Data set [6] relates to Liver microsomes. Description: Metabolic stability in human liver microsomes. The data set is classed as ADME, Microsome.
Data set [7] concerns Liver. Nature of the data set: Metabolic stability in mouse liver microsomes. The format is ADME, Microsome.
Data set [8] deals with 11-beta-hydroxysteroid dehydrogenase 1 (Mus musculus, UniProt P50172). Nature of the data set: Inhibition of mouse recombinant 11beta-HSD1 by scintillation proximity assay. On the technique in general: SPA uses beads or plates that emit light when radiolabelled molecules are held near them.
The target of data set [9] is 11-beta-hydroxysteroid dehydrogenase 1 (Rattus norvegicus, UniProt P16232). Nature of the data set: Inhibition of rat 11beta-HSD1.
The test system of data set [10] is Mus musculus. Description: Ex vivo inhibition of 11beta-HSD1 in C57Bl/6J mouse subcutaneous fat at 10 mg/kg, os after 2 hrs. The settings on record: sc. The format is functional. The method in brief: as §1
For data set [11], the system named is Mus musculus. Description: Ex vivo inhibition of 11beta-HSD1 in C57Bl/6J mouse liver at 10 mg/kg, os after 2 hrs. The data set is classed as functional. The method in brief: as §1
For data set [12], the target named is T1, 11-beta-hydroxysteroid dehydrogenase type 2 (Homo sapiens, UniProt P80365).
T1 sequence (P80365 whole entry): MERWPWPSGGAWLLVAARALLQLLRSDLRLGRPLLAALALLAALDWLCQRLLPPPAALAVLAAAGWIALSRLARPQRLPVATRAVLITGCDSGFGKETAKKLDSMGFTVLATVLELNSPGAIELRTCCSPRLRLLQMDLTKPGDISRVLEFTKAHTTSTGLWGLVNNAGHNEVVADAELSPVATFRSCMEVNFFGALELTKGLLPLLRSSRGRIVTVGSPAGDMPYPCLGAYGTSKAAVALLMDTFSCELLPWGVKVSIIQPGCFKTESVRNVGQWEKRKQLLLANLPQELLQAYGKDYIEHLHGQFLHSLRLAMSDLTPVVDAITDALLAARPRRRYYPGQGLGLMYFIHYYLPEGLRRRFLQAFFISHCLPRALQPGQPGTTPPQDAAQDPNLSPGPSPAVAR
Nature of the data set: Inhibition of human 11beta-HSD2.

Data set [13] has as its system Mus musculus. Description: Ex vivo inhibition of 11beta-HSD1 in C57Bl/6J mouse subcutaneous fat at 30 mg/kg, os after 2 hrs. The data set is classed as functional. The settings on record: sc. The method, boiled down:
as §1

For data set [14], the system named is Mus musculus. Description: Ex vivo inhibition of 11beta-HSD1 in C57Bl/6J mouse liver at 30 mg/kg, os after 2 hrs. The format is functional. The method in brief:
as §1

In data set [15] the test system is Mus musculus. Description: Ex vivo inhibition of 11beta-HSD1 in C57Bl/6J mouse subcutaneous fat at 3 mg/kg, po after 16 hrs. The data set is classed as functional. The method, boiled down:
as §1

Data set [16] relates to Mus musculus. Nature of the data set: Ex vivo inhibition of 11beta-HSD1 in C57Bl/6J mouse liver at 3 mg/kg, po after 16 hrs. The format is functional. The method in brief:
as §1

Structures are written as SMILES. pIC50: −log10 of the molar value. Bounds are passed on as bounds.

Chain of 11-beta-hydroxysteroid dehydrogenase 1 (Mus musculus, UniProt P50172) (P50172 whole entry): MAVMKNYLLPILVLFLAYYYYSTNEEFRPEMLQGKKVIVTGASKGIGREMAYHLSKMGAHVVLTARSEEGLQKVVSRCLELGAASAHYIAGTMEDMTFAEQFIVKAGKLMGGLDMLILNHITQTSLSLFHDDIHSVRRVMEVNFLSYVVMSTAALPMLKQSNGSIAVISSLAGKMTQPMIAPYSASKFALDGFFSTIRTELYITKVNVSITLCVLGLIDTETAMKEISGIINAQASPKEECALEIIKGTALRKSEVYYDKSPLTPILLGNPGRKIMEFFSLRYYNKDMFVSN
Chain of Cytochrome P450 3A4 (P08684 whole entry): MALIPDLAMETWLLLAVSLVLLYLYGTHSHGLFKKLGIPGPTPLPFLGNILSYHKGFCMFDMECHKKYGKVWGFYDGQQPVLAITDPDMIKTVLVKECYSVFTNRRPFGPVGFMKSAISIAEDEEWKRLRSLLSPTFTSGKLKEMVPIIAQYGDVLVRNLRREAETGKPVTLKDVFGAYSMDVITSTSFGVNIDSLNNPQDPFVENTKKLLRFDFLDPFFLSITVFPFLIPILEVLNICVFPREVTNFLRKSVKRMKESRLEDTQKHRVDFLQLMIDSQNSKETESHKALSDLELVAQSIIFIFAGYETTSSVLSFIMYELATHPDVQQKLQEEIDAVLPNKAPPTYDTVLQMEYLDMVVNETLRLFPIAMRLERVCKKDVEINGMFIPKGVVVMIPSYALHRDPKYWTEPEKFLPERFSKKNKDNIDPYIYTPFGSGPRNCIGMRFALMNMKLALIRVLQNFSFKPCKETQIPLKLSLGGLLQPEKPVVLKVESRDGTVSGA
Chain of 11-beta-hydroxysteroid dehydrogenase 1 (Rattus norvegicus, UniProt P16232) (P16232 whole entry): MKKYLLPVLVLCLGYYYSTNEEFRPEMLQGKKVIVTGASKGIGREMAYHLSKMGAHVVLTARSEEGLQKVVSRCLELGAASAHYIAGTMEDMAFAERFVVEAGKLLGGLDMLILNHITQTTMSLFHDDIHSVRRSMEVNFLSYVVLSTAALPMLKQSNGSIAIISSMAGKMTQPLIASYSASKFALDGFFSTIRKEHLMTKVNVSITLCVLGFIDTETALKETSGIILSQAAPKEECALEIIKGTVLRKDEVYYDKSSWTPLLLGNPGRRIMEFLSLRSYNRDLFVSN

What is called inhibition in vivo is the percentage by which the read-out fell short of the control. Low values mean a response near the control, high ones a response far below the control. The term pIC50 denotes −log10 of the IC50, conventionally taken in molar units. Regarding `O=C(N[C@H]1C2CC3CC1C[C@](O)(C3)C2)N1CCN(c2ccc(N3CCN(S(=O)(=O)C4CC4)CC3)cn2)c2ccccc21`, the Papp in data set [1] came out at 9.8 ×10⁻⁶ cm/s. Moreover, the figures for the inhibition in vivo at 30 mg/kg in data set [2] and in data set [3] were 40% and 65%, respectively. Also, the figures for the pIC50 in data set [4], in [8] and in data set [9] were less than 5.00, 7.68 and 7.68, respectively. Further, the Stability in [5] is 23%; in data set [6] it was 9%; in [7], 22%.
Turning to `COc1ccc(-c2cnc(N3CCN(C(=O)N[C@H]4C5CC6CC4C[C@](O)(C6)C5)c4ccccc43)nc2)cc1`, the Papp in data set [1] is 24.8 ×10⁻⁶ cm/s. Moreover, the values for the inhibition in vivo at 10 mg/kg in data set [10] and in [11] were 30% and 40%, respectively. The pIC50 in data set [4] is less than 5.00; in data set [8], 7.82; in data set [9], 6.96. The Stability in data set [5] came out at 33%; in data set [6], 41%; in data set [7] it was 21%.
For `COc1ccc(-c2cnc(N3CCN(C(=O)N4CCC(c5cn[nH]c5)C4)c4ccccc43)nc2)cc1` (centres undefined), the pIC50 in data set [4] is greater than 6.52; in data set [12] it was less than 5.00; in [9], 6.22. In addition, the inhibition in vivo at 30 mg/kg is 70% in data set [13] and 90% in data set [14].
Take `CS(=O)(=O)N1CCN(c2ccc(N3CCN(C(=O)N[C@H]4C5CC6CC4C[C@](O)(C6)C5)c4ccccc43)nc2)CC1`: in data set [1], the Papp turned out to be 7.9 ×10⁻⁶ cm/s. In addition, the inhibition in vivo at 30 mg/kg came out at 20% in data set [2] and 47% in data set [3]. Further, the pIC50 was less than 4.52 in data set [4], 8.70 in [8] and 7.80 in data set [9]. Besides, the Stability in [5] is 12%; in data set [6] it was 12%; in data set [7], 18%.
In the case of `COc1ccc(-c2cnc(N3CCN(C(=O)N[C@H]4C5CC6CC4C[C@](OC(N)=O)(C6)C5)c4ccccc43)nc2)cc1`, the values for the pIC50 in [4], in [8] and in data set [9] were less than 5.00, 8.30 and 7.00, respectively. Further, the results for the Stability in [5], in [6] and in data set [7] were 70%, 89% and 96%, respectively.
Consider `CS(=O)(=O)N1CCN(c2ccc(N3CCN(C(=O)N[C@H]4C5CC6CC4C[C@](C(N)=O)(C6)C5)c4ccccc43)cc2)CC1`, for which the Papp in data set [1] worked out at 3 ×10⁻⁶ cm/s. The inhibition in vivo at 30 mg/kg turned out to be 30% in [2] and 55% in data set [3]. The pIC50 in data set [4] was less than 5.00; in [8] it was 8.30; in data set [9], 7.62. Also, the Stability in data set [5] was found to be 26%; in data set [6], 3%; in data set [7], 22%.
For the compound `CC(C)(C)N1CCN(c2ccc(N3CCN(C(=O)N[C@H]4C5CC6CC4C[C@](O)(C6)C5)c4ccccc43)nc2)CC1`, the Papp in data set [1] amounted to 3.4 ×10⁻⁶ cm/s. Moreover, the inhibition in vivo at 30 mg/kg in data set [2] amounted to 20%; in data set [3], 55%. Moreover, the Stability in data set [5] is recorded as 20%; in [6], 14%; in [7], 6%. In addition, the pIC50 in data set [8] is 8.10; in data set [9] it was 7.74.
Turning to `COc1ccc(-c2cnc(N3CCN(C(=O)N[C@H]4C5CC6CC4C[C@](C(N)=O)(C6)C5)c4ccccc43)nc2)cc1`, in [1], the Papp came to 18.2 ×10⁻⁶ cm/s. The pIC50 in data set [4] was less than 5.00; in [8], 7.44; in data set [9], 7.15. For the same compound, the results for the Stability in data set [5], in data set [6] and in data set [7] were 32%, 49% and 27%, respectively.
For the compound `CC(=O)N1CCN(c2ccc(N3CCN(C(=O)N[C@H]4C5CC6CC4C[C@](O)(C6)C5)c4ccccc43)nc2)CC1`, the Papp in data set [1] is 1 ×10⁻⁶ cm/s. The inhibition in vivo at 30 mg/kg in [2] and in data set [3] was 0% throughout. For the same compound, the pIC50 is less than 4.52 in [4] and 7.19 in data set [9]. In addition, the results for the Stability in data set [5], in data set [6] and in data set [7] were 18%, 5% and 14%, respectively.
With `CS(=O)(=O)N1CCN(c2cnc(N3CCN(C(=O)N[C@H]4C5CC6CC4C[C@](O)(C6)C5)c4ccccc43)nc2)CC1`, in [1], the Papp worked out at 0.7 ×10⁻⁶ cm/s. For the same compound, the inhibition in vivo at 30 mg/kg amounted to 0% in data set [2] and 30% in data set [3]. Also, the figures for the pIC50 in [4], in data set [8] and in data set [9] were less than 5.00, 9.00 and 7.55, respectively. In addition, the Stability is recorded as 24% in data set [5], 9% in data set [6] and 18% in [7].
For `CS(=O)(=O)N1CCN(c2ccc(N3CCN(C(=O)N[C@H]4C5CC6CC4C[C@](O)(C6)C5)c4ccccc43)cc2)CC1`, the Papp in [1] came out at 19.4 ×10⁻⁶ cm/s. Further, the inhibition in vivo at 30 mg/kg in data set [2] amounted to 55%; in [3] it was 80%. In addition, the pIC50 in data set [4] is less than 5.00; in data set [8] it was 9.00; in data set [9] it was 6.94. The Stability is on record as 17% in [5], 2% in [6] and 9% in data set [7].
Turning to `NC(=O)[C@]12CC3CC(C1)[C@@H](NC(=O)N1CCN(c4ccc(N5CCN(S(=O)(=O)C6CC6)CC5)cn4)c4ccccc41)C(C3)C2`, in [1], the Papp was found to be 0.4 ×10⁻⁶ cm/s. Also, the inhibition in vivo at 30 mg/kg in data set [2] was 50%; in [3], 75%. Further, the pIC50 was less than 4.52 in [4], 8.10 in data set [8] and 8.05 in data set [9]. The Stability in data set [5] is given as 31%; in [6], 1%; in data set [7] it was 18%. In addition, the inhibition in vivo at 3 mg/kg in data set [15] and in data set [16] was greater than 50% in each case.

Source of the values: ChEMBL document CHEMBL2380292, “Discovery of SAR184841, a potent and long-lasting inhibitor of 11β-hydroxysteroid dehydrogenase type 1, active in a physiopathological animal model of T2D” (Bioorg Med Chem Lett, 2013).
